Reference: the EternaBench riboswitch data

System: MS2 coat protein
Assay: apparent Kd, MS2 coat protein; higher = weaker binding; RNA-MaP array; FMN 200 µM where present
How it was run: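 Apparent Kd: the median of filtered binding-curve fits from single clusters. Designs were transcribed on Illumina sequencing-chip clusters by stalled E. coli RNA polymerase and titrated with SNAP-549-labelled MS2 coat protein from 0.7 or 1.5 nM, doubling to 3 µM, in 100 mM Tris-HCl pH 7.5, 80 mM KCl, 4 mM MgCl2, BSA, DTT, yeast tRNA and Tween-20. Each series ran without and then with constant ligand, and green signal was normalised to red-channel RNA signal and control-cluster median Fmax.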

[1] = designed as: OFF switch for flavin mononucleotide, no ligand
[2] = ligand present: flavin mononucleotide, designed as: OFF switch for flavin mononucleotide
[3] = designed as: ON switch for flavin mononucleotide, no ligand
[4] = ligand present: flavin mononucleotide, designed as: ON switch for flavin mononucleotide

Sequence	apparent Kd [1] [nM]	apparent Kd [2] [nM]	apparent Kd [3] [nM]	apparent Kd [4] [nM]
UGAUGUAAAGAGAAGGGCUACUGGUUGAAACCUGCGGCCUCUGGAACAUGAGGAUCACCCAUGUAGCAGGAUAUCUUUGCGUCA	169	31.4	–	–
AUAUUGUGAGGAUAUGAACUUAGAAUCGAAAGAUACUAAGUUCAGAAGGCACAUGAGGAUCACCCAUGUUUCUC	86	875	–	–
AGUAAGUUUGAGAAGGUGAAGUGGAAACAUGAGGAUCACCCAUGUAUUAGGAAGCCUGGUUUUGUCAAGGAUAUCGGGUUUACA	–	–	17.9	16.5
UCAGGCUUCGAGAAGGACAUGAAUCGUAGCAUUGCUACGAUGAAAUAUACAUGAGGAUCACCCAUGUAGGAUAUCGGAGUCUGC	5.35	6.13	–	–
UGGUACUAGGGAGGAUAUGGGAAGAUACAUGAGGAUCACCCAUGUUUAAGAAUGCCGAUAGGCAACUAGAAGGCCCUAGUACCU	–	–	406	18.7
AUUUGAAUCGUAGGAUAUCGCUUAAAUUUACCACGAGAAGGACGAACAUGAGGAUCACCCAUGUAACAUGGUGAAGAUAAUUUG	31.6	120	–	–
GUCGUACAUGAGGAUCACCCAUGUGAGGAUAUGAGUGACUCAGUGAAAACUGAGUCACUCAGAAGGCGCAUGAU	84.5	384	–	–
GGUACACAUGAGGAUCACCCAUGUCAGGAUAUCUGGAUACUCUUUAUUUUAGAUAUCCAGAGAAGGGACGUGCC	30.8	40.9	–	–
AGCGGCGCAGACCACCGCAAAACCAGAAGGACAUGAGGAUCACCCAUGUAACAAAACAGGGCGGUGUAGGAUAUGGCAGACCCA	8.87	7.71	–	–
GAAUAUUGGAUAAACAUGAGGAUCACCCAUGUAACUAGACAUGAGGAUAUGGAUUCUAAUUGGAUCCAGAAGGUAUCAAUAUUC	–	–	199	227
GUAUUUUUACAGAAGGUGUAUUACAUGAGGAUCACCCAUGUAUUAUGGAAUAAAGUUGUUAUUUACAAGGAUAUGUACUAUUUU	–	–	19.3	14.8
ACAUGAGGAUCACCCAUGUGAUGAUCUCCCAUGUUAUAUUUCAGAAGGCUCGUGUGUUUGAUGAGAGAGGAUAUGGAAUAUACG	377	258	–	–
GCAUGCGUUCGAGGAUAUCGGUGAGAAACGGAACGAGAAGGCGAUCGAAUGUCACAUAUUAUGUACAUGAGGAUCACCCAUGUA	–	–	126	37.8
AAUCGGGAGCAGAAGGCAUGUAAUAAAACAUGAGGAUCACCCAUGUAGUUAAGGCGAAAGCCGCAUGAGGAUAUGCUCCCGUAA	–	–	5.39	4.99
GUUUAUUUACAGAAGGUGUUUUACAUGAGGAUCACCCAUGUUUAAAUUUAUAAAGAAUUUAUUUACAAGGAUAUGUACAAUUUU	–	–	34.1	19
AGUGUGUGGCAGGAUAUUCUGAUCGUGAGUCGGGAAGAAGGGUCUACAUGAGGAUCACCCAUGUGAGCGGUUGA	248	432	–	–
CUUGUGUGAGGAUAUCAGUAGUAGUACGAUAGUAUUACUGCUGAGAAGGCACAUGAGGAUCACCCAUGUUCUUC	28.1	24.1	–	–
GAGAAGUCAGGAUAUGCUGCUCGUCACUUGCGUGAUGAGUAGCAGAAGGGACAUGAGGAUCACCCAUGUAAAGU	51.7	74.8	–	–
CCAUGGAAUGUAGGAUAUGUCUGACAAAGUCAGACAGAAGGACAUGAGGAUCACCCAUGUAGGAAACAACCACAUAAACCAUGG	6.83	7.08	–	–
UGCUAGUCAGGAUAUACGAACAUGUCGCCAGAUGUCAAGGUACAUGAGGAUCACCCAUGUAGAAGGGACUAGAA	39.2	107	–	–
AGCUAGUCAGGAUAUACGAACAUGUCAAAAGACGUGAACCCACAUGAGGAUCACCCAUGUAGAAGGGACUAGCA	26	65.7	–	–
AAUAUGAGCUGGUUAUAAAACCUGACAUGAGGAUCACCCAUGUAGGAUAUCAGCACGAUAAGUGCUGAGAAGGACAUCCAGCUC	13.4	14	–	–
UGUUAAUAAGAGAAGGAGGACUUCAUGAGGAUCACCCAUGUGUUAGUACUUAGGAUAUUUAAUAACAUGAGGAUCACCCAUGUC	–	–	45.2	40.4
UUUUUGUGAGGAUAUCAGUAGUAGAACAAUAGUACUACUACUGAGAAGGCACAUGAGGAUCACCCAUGUUCCUU	16	34.6	–	–
UUGGACGUCGUAGGAUAUGUAGGAUAUUCCUACAUGAGGAUCACCCAUGUUGACAUCGAAGAAGGACAGAAGGACGAUGUCCAU	–	–	88	5.29
GUAAUCAGUAAUAAAAGCCCGGGCGCAGAAGGCCAGACACAUGAGGAUCACCCAUGUAUCCCUAUGGAGGAUAUGUGUCACGUG	–	–	72.8	22.9
UUAAUUAUACAAGGAUAUCUAUUGUUGUUUCGACAUACAUGAGGAUCACCCAUGUUAGUAUGUUUAGAGAAGGUGUAUUUUCAG	–	–	29	25.7
